# Measured values reported in ChEMBL document CHEMBL5385966, “Synthesis and biological evaluation of new naphthalimide-thiourea derivatives as potent antimicrobial agents active against multidrug-resistant Staphylococcus aureus and Mycobacterium tuberculosis” (RSC Med Chem, 2024).
# The source made the active and inactive calls. The calls are words filed in the database; no cut-off is given here.
# Tests used:
# Acinetobacter baumannii = assay: Antibacterial activity against Acinetobacter baumannii BAA 1605 assessed as bacterial growth inhibition incubated for 16 to 18 hrs by CLSI based antibiotic susceptibility testing method; type: functional, organism-based; details: time 16-18 hrs
# Method in brief: (§1)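 Broth microdilution in cation-adjusted Mueller-Hinton broth. Compounds were tested at […], with levofloxacin as reference and medium-only controls. Plates were incubated at 37 °C for 16-18 h. MIC was the lowest concentration with no visible growth; three independent determinations, each in duplicate.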
# Staphylococcus aureus [1] = assay: Antibacterial activity against methicillin/ceftriaxone/meropenem-resistant Staphylococcus aureus NRS10192 clinical isolate assessed as bacterial growth inhibition incubated for 16 to 18 hrs by CLSI based antibiotic susceptibility testing method; type: functional; details: time 16-18 hrs; method in brief: as §1
# Staphylococcus aureus [2] = assay: Antibacterial activity against Staphylococcus aureus ATCC 29213 assessed as bacterial growth inhibition incubated for 16 to 18 hrs by CLSI based antibiotic susceptibility testing method; type: functional; details: time 16-18 hrs; method in brief: as §1
# Staphylococcus aureus [3] = assay: Antibacterial activity against methicillin/ceftriaxone/meropenem-resistant Staphylococcus aureus NRS10191 clinical isolate assessed as bacterial growth inhibition incubated for 16 to 18 hrs by CLSI based antibiotic susceptibility testing method; type: functional; details: time 16-18 hrs; method in brief: as §1
# [4] = system: Mycobacterium tuberculosis; assay: Antimycobacterial activity against Mycobacterium tuberculosis H37Rv ATCC 27294 assessed as bacterial growth inhibition incubated for 7 days by resazurin dye based broth microdilution method; type: functional; details: H37Rv ATCC 27294, 168 h, time 7 day
# Method in brief: (§2)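 Broth microdilution in Middlebrook 7H9 with 10% ADC-Tween-80 (0.2% glycerol, 0.05% Tween-80), inoculum ~10⁶ cfu/mL. Compounds came from 10 mg/mL DMSO stocks and were tested as two-fold serial dilutions at 37 °C, 7 days for M. tuberculosis H37Rv and 72 h for NTM. Growth was read visually with PrestoBlue resazurin dye; MIC was the lowest concentration preventing growth. Triplicate determinations, each in duplicate.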
# Klebsiella pneumoniae = assay: Antibacterial activity against Klebsiella pneumoniae BAA 1705 assessed as bacterial growth inhibition incubated for 16 to 18 hrs by CLSI based antibiotic susceptibility testing method; type: functional, organism-based; details: time 16-18 hrs; method in brief: as §1
# Staphylococcus aureus [5] = assay: Antibacterial activity against methicillin-sensitive Staphylococcus aureus ATCC 29213 clinical isolate assessed as bacterial growth inhibition incubated for 16 to 18 hrs by CLSI based antibiotic susceptibility testing method; type: functional; details: time 16-18 hrs; method in brief: as §1
# Mycobacteroides chelonae = assay: Antimycobacterial activity against Mycobacteroides chelonae ATCC 35752 assessed as bacterial growth inhibition incubated for 72 hrs by resazurin dye based broth microdilution method; type: functional, organism-based; method in brief: as §2
# Staphylococcus aureus [6] = assay: Antibacterial activity against methicillin/ceftriaxone/meropenem/gentamycin/linezolid-resistant Staphylococcus aureus NRS10100 clinical isolate assessed as bacterial growth inhibition incubated for 16 to 18 hrs by CLSI based antibiotic susceptibility testing method; type: functional; details: time 16-18 hrs; method in brief: as §1
# Staphylococcus aureus [7] = assay: Bactericidal activity against Staphylococcus aureus ATCC 29213 assessed as reduction in remnant bacterial cells measured for 24 hrs by time-kill assay; type: functional, organism-based
# Method in brief: (§3)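 Time-kill assay: S. aureus ATCC 29213 at ~10⁶ cfu/mL in MHB, exposed to 1X and 10X MIC at 37 °C, in triplicate. Samples taken at 0, 1, 6 and 24 h were serially diluted in PBS and plated on TSA for 18-20 h at 37 °C. Surviving cfu/mL were counted against untreated controls.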
# Staphylococcus aureus [8] = assay: Antibacterial activity against methicillin/ceftriaxone/meropenem-resistant Staphylococcus aureus NRS10198 clinical isolate assessed as bacterial growth inhibition incubated for 16 to 18 hrs by CLSI based antibiotic susceptibility testing method; type: functional; details: time 16-18 hrs; method in brief: as §1
# Escherichia coli = assay: Antibacterial activity against Escherichia coli ATCC 25922 assessed as bacterial growth inhibition incubated for 16 to 18 hrs by CLSI based antibiotic susceptibility testing method; type: functional, organism-based; details: time 16-18 hrs; method in brief: as §1
# Staphylococcus aureus [9] = assay: Antibacterial activity against methicillin/ceftriaxone-resistant Staphylococcus aureus NRS10194 clinical isolate assessed as bacterial growth inhibition incubated for 16 to 18 hrs by CLSI based antibiotic susceptibility testing method; type: functional; details: time 16-18 hrs; method in brief: as §1
# [10] = Selectivity index, ratio of CC50 for African green monkey Vero cells to MIC for Staphylococcus aureus ATCC 29213; type: toxicity, cell-based; details: read-out: Selectivity Index
# Staphylococcus aureus [11] = assay: Bactericidal activity against Staphylococcus aureus ATCC 29213 assessed as reduction in remnant bacterial cells at 10 times MIC measured for 24 hrs by time-kill assay; type: functional; method in brief: as §3
# Staphylococcus aureus [12] = assay: Antibacterial activity against methicillin/ceftriaxone/meropenem/gentamycin/linezolid-resistant Staphylococcus aureus NRS10119 clinical isolate assessed as bacterial growth inhibition incubated for 16 to 18 hrs by CLSI based antibiotic susceptibility testing method; type: functional; details: time 16-18 hrs; method in brief: as §1
# Pseudomonas aeruginosa = assay: Antibacterial activity against Pseudomonas aeruginosa ATCC 27853 assessed as bacterial growth inhibition incubated for 16 to 18 hrs by CLSI based antibiotic susceptibility testing method; type: functional, organism-based; details: time 16-18 hrs; method in brief: as §1
# [13] = system: Mycolicibacterium fortuitum; assay: Antimycobacterial activity against Mycobacterium fortuitum ATCC 6841 assessed as bacterial growth inhibition incubated for 72 hrs by resazurin dye based broth microdilution method; type: functional, organism-based; method in brief: as §2
# Staphylococcus aureus [14] = assay: Antibacterial activity against methicillin/ceftriaxone/meropenem-resistant Staphylococcus aureus NRS10186 clinical isolate assessed as bacterial growth inhibition incubated for 16 to 18 hrs by CLSI based antibiotic susceptibility testing method; type: functional; details: time 16-18 hrs; method in brief: as §1
# Staphylococcus aureus [15] = assay: Antibacterial activity against methicillin/ceftriaxone/meropenem/vancomycin/teicoplanin-resistant Staphylococcus aureus VRS12 clinical isolate assessed as bacterial growth inhibition incubated for 16 to 18 hrs by CLSI based antibiotic susceptibility testing method; type: functional; details: time 16-18 hrs; method in brief: as §1
# Staphylococcus aureus [16] = assay: Antibacterial activity against methicillin/ceftriaxone/meropenem-resistant Staphylococcus aureus NRS10193 clinical isolate assessed as bacterial growth inhibition incubated for 16 to 18 hrs by CLSI based antibiotic susceptibility testing method; type: functional; details: time 16-18 hrs; method in brief: as §1
# Staphylococcus aureus [17] = assay: Antibacterial activity against methicillin/ceftriaxone/meropenem-resistant Staphylococcus aureus NRS10129 clinical isolate assessed as bacterial growth inhibition incubated for 16 to 18 hrs by CLSI based antibiotic susceptibility testing method; type: functional; details: time 16-18 hrs; method in brief: as §1
# Staphylococcus aureus [18] = assay: Antibacterial activity against methicillin/ceftriaxone/meropenem/gentamycin/vancomycin/teicoplanin-resistant Staphylococcus aureus VRS1 clinical isolate assessed as bacterial growth inhibition incubated for 16 to 18 hrs by CLSI based antibiotic susceptibility testing method; type: functional; details: time 16-18 hrs; method in brief: as §1
# [19] = Cytotoxicity against African green monkey Vero cells by MTT assay; type: toxicity, cell-based; details: chlorocebus sabaeus
# Method in brief: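 Vero cells were seeded at ~10³ per well at 37 °C, 5% CO2. After 24 h, compounds were added at 5-100 mg/L for 72 h. […] was added for 4 h, formazan was dissolved in DMSO and read at 540 nm. CC50 was taken as the lowest concentration reducing viability by 50%; doxorubicin was the positive control; triplicate.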
# Staphylococcus aureus [20] = assay: Antibacterial activity against methicillin/ceftriaxone/meropenem/vancomycin/teicoplanin-resistant Staphylococcus aureus VRS4 clinical isolate assessed as bacterial growth inhibition incubated for 16 to 18 hrs by CLSI based antibiotic susceptibility testing method; type: functional; details: time 16-18 hrs; method in brief: as §1
# [21] = system: Mycobacteroides abscessus; assay: Antimycobacterial activity against Mycobacterium abscessus ATCC 19977 assessed as bacterial growth inhibition incubated for 72 hrs by resazurin dye based broth microdilution method; type: functional, organism-based; method in brief: as §2
# Staphylococcus aureus [22] = assay: Antimicrobial activity against methicillin-resistant Staphylococcus aureus assessed as microbial growth inhibition by NCCLS based assay; type: functional
# Staphylococcus aureus [23] = assay: Antimicrobial activity against methicillin-resistant Staphylococcus aureus Newman assessed as microbial growth inhibition; type: functional
# Staphylococcus aureus [24] = assay: Antimicrobial activity against Staphylococcus aureus assessed as microbial growth inhibition; type: functional
Structure (SMILES),growth inhibition (GI) (Acinetobacter baumannii),MIC (Staphylococcus aureus [1]),MIC (Staphylococcus aureus [2]),MIC (Staphylococcus aureus [3]),MIC [4],growth inhibition (GI) (Klebsiella pneumoniae),MIC (Staphylococcus aureus [5]),growth inhibition (GI) (Mycobacteroides chelonae),MIC (Staphylococcus aureus [6]),MIC (Staphylococcus aureus [8]),growth inhibition (GI) (Escherichia coli),MIC (Staphylococcus aureus [9]),selectivity ratio [10],MIC (Staphylococcus aureus [12]),growth inhibition (GI) (Pseudomonas aeruginosa),growth inhibition (GI) [13],MIC (Staphylococcus aureus [14]),MIC (Staphylococcus aureus [15]),MIC (Staphylococcus aureus [16]),MIC (Staphylococcus aureus [17]),further results
O=C1c2cccc3cccc(c23)C(=O)N1CCN1CCN(C(=S)NC2CCCCC2)CC1,inactive,0.25 µg/mL,0.125 µg/mL,0.25 µg/mL,4 µg/mL,inactive,0.25 µg/mL,inactive,0.25 µg/mL,0.25 µg/mL,inactive,0.25 µg/mL,> 160,0.25 µg/mL,inactive,inactive,0.25 µg/mL,0.5 µg/mL,0.25 µg/mL,0.25 µg/mL,Activity (Staphylococcus aureus [7]): Dose-Dependent Effect; Activity (Staphylococcus aureus [11]): ~5 log10CFU/ml; MIC (Staphylococcus aureus [18]): 0.25 µg/mL; CC50 [19]: > 20 µg/mL; MIC (Staphylococcus aureus [20]): 0.25 µg/mL; growth inhibition (GI) [21]: inactive
O=C(CN1C(=O)c2cccc3cccc(c23)C1=O)N1CCC(NC(=S)NC2CCCCC2)CC1,inactive,0.125 µg/mL,0.125 µg/mL,0.125 µg/mL,> 64 µg/mL,inactive,0.125 µg/mL,inactive,0.125 µg/mL,0.125 µg/mL,inactive,0.125 µg/mL,> 800,0.125 µg/mL,inactive,inactive,0.125 µg/mL,0.125 µg/mL,0.125 µg/mL,0.125 µg/mL,MIC (Staphylococcus aureus [18]): 0.125 µg/mL; CC50 [19]: > 100 µg/mL; MIC (Staphylococcus aureus [20]): 0.125 µg/mL; growth inhibition (GI) [21]: inactive
CCNc1ccc2c3c(cccc13)C(=O)N(CC(O)Cn1c([N+](=O)[O-])cnc1C)C2=O (configuration not stated),,,,,,,,,,,,,,,,,,,,,MIC (Staphylococcus aureus [22]): 40 µM
S=C(Nc1ccc(Cl)cc1)n1ccc(OCc2ccccc2)n1,,,,,,,,,,,,,,,,,,,,,MIC (Staphylococcus aureus [23]): 0.15 µM
O=C(CN1C(=O)c2cccc3cccc(c23)C1=O)N1CCN(C(=S)NC2CCCCC2)CC1,inactive,0.125 µg/mL,0.25 µg/mL,0.25 µg/mL,> 64 µg/mL,inactive,0.125 µg/mL,inactive,0.5 µg/mL,0.25 µg/mL,inactive,0.125 µg/mL,> 400,0.25 µg/mL,inactive,inactive,0.125 µg/mL,0.25 µg/mL,0.25 µg/mL,0.25 µg/mL,MIC (Staphylococcus aureus [18]): 0.25 µg/mL; CC50 [19]: > 100 µg/mL; MIC (Staphylococcus aureus [20]): 0.25 µg/mL; growth inhibition (GI) [21]: inactive
CCCOC(=O)c1ccc2sc(NC(=S)N[C@@H]3O[C@H](COC(C)=O)[C@@H](OC(C)=O)[C@H](OC(C)=O)[C@H]3OC(C)=O)nc2c1,,,,,,,,,,,,,,,,,,,,,MIC (Staphylococcus aureus [24]): 0.78 µg/mL
